The target of experiment [1] is T1, Hexokinase-1 (Rattus norvegicus) (UniProt P05708).
T1 sequence (whole entry): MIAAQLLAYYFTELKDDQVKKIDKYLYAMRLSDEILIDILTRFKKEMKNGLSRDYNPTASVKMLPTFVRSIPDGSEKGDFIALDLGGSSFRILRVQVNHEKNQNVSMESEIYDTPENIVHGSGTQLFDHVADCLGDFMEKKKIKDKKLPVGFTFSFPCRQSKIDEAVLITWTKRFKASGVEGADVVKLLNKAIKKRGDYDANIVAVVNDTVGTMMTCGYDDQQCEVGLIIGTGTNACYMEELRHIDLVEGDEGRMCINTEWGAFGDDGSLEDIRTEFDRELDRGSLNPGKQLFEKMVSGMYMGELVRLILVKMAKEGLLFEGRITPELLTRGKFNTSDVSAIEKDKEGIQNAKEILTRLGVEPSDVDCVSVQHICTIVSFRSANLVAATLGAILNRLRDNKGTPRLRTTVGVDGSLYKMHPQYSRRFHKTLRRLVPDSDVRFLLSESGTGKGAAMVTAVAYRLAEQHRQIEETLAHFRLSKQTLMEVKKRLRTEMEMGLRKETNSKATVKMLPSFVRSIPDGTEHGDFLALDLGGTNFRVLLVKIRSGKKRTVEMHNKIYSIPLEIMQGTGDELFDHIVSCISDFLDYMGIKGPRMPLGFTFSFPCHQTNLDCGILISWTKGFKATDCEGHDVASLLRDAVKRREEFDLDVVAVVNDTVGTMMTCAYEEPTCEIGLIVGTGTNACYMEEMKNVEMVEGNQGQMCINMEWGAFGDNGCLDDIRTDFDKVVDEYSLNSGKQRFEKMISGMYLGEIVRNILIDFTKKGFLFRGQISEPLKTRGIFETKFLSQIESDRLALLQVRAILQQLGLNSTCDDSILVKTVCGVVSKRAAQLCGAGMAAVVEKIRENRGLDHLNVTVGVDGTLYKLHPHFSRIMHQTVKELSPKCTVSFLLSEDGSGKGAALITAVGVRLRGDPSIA
The experiment can be described thus: Time dependent inhibition of Hexokinase type I activity after 6 h, at 22 degrees celsius, at 5 mM compound.

Experiment [2] has as its system Saccharomyces cerevisiae. The experiment can be described thus: Time dependent inhibition of hexokinase activity after 6 hr, at 22 degrees celsius, with 5 mM ATP derivative in yeast.
For experiment [3], the target named is T2, Hexokinase-2 (Rattus norvegicus) (UniProt P27881).
T2 sequence (whole entry): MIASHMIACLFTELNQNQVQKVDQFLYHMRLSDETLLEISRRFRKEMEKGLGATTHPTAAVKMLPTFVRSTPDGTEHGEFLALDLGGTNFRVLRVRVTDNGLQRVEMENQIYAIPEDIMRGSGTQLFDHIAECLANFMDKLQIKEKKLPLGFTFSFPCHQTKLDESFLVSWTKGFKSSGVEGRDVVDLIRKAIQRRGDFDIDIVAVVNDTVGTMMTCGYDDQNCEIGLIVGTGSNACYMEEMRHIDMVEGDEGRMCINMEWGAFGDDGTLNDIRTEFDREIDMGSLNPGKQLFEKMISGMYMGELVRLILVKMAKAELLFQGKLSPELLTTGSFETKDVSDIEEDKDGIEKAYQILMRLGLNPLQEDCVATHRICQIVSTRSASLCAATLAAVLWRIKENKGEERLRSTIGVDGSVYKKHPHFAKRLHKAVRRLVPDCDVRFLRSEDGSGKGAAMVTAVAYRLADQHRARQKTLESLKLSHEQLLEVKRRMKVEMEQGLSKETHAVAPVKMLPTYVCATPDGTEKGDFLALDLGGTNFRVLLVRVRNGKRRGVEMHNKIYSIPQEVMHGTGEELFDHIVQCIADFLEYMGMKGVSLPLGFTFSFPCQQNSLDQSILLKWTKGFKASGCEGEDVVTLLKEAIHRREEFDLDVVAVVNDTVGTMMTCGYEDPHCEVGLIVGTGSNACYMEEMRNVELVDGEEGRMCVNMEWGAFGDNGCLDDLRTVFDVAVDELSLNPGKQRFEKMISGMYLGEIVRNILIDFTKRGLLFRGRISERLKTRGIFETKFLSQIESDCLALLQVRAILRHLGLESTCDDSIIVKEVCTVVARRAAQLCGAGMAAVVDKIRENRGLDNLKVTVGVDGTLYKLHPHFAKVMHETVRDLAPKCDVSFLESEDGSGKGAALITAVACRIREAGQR
The experiment can be described thus: Time dependent inhibition of hexokinase 2 activity after 6 h, at 5 mM compound.

Experiment [4] addresses T3, Hexokinase-3 (Rattus norvegicus) (UniProt P27926).
T3 sequence (whole entry): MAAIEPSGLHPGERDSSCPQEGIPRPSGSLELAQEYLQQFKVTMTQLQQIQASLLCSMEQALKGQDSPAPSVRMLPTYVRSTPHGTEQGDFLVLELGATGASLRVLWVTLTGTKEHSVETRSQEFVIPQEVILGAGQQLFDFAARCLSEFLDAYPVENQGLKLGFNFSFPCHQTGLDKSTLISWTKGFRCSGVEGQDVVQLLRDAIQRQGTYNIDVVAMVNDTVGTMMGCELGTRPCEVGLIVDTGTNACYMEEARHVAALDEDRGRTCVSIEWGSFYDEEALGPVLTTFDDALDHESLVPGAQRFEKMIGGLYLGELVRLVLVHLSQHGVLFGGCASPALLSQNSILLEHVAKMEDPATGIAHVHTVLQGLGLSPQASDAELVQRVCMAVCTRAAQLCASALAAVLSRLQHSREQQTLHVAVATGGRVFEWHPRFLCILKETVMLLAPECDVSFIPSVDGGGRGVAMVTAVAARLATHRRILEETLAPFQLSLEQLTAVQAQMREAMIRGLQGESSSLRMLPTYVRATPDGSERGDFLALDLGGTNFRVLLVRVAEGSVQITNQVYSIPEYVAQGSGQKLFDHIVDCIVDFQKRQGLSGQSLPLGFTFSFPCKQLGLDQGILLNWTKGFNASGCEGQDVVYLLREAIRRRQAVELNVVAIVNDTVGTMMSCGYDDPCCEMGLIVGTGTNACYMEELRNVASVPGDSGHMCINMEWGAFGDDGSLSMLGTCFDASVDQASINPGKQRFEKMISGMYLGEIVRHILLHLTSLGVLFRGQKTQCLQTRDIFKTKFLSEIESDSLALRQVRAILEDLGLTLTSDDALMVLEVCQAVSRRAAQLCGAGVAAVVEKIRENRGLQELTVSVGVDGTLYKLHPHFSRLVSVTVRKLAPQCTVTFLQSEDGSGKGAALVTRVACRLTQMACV
The experiment can be described thus: Time dependent inhibition of Hexokinase type III activity after 6 h, at 22 degrees celsius, at 5 mM.

The nature of experiment [5]: Tested for the velocity of 2.8 mM compound relative to that of 2.8 mM MgATP in the assay. A digest of the protocol: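 E. coli TK substrate test. 0.5 h after adding inhibitor, the mixture was diluted to 2.8 mM derivative in thymidine assay medium without ATP and with 1.42 mM MnCl2. Incubated 15 min at 37 °C, in the linear range. [14C]TMP formed was compared with that from 2.8 mM ATP under the same conditions.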

For experiment [6], the target named is Thymidine kinase (Escherichia coli) (UniProt P23331). The experiment can be described thus: Compound was tested for the lose of thymidine kinase activity after 6 hr, at 0 degrees celsius, with 10 mM ATP derivative. values were expressed in percent.
Experiment [7] shares this target. Description: Compound was tested for the initial inhibition of thymidine kinase by 1.4 mM compound in the presence of 5.7 mM ATP in Escherichia coli.
For experiment [8], the target named is T1, Hexokinase-1 (Rattus norvegicus). Description: Substrate activity for rat hexokinase I as 1:1 Mg complex at 5.0 mM. A digest of the protocol: (§1)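 Hexokinase activity read at 22 °C as A340 change, coupled to glucose-6-phosphate dehydrogenase, in 0.05 M Tris-HCl pH 7.6 with 6.6 mM MgCl2, 10 mM α-D-glucose and 0.93 mM NADP. Donor was 5.0 mM MgATP derivative (1:1 Mg complex) in place of ATP. Yeast HK was isoelectric-focused. Rat HK I and III came from electrofocused liver extract, HK II from dialysed muscle extract.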

The target of experiment [9] is T2, Hexokinase-2 (Rattus norvegicus). Description: Substrate activity against Rat hexokinase II as 1:1 Mg complex at 5.0 mM. A digest of the protocol:
as §1

Experiment [10] addresses T3, Hexokinase-3 (Rattus norvegicus). Description: Substrate activity for rat hexokinase III as 1:1 Mg complex at 5.0 mM. A digest of the protocol: as §1
The target in experiment [11] is Thymidine kinase (Escherichia coli) (UniProt P23331). Description: Compound was tested for the loss of thymidine kinase activity from Escherichia coli after 6 hr at 0 degrees C at 10 mM.
Experiment [12] concerns Saccharomyces cerevisiae. Description: Substrate activity against yeast hexokinase as 1:1 Mg complexes at 5.0 mM. A digest of the protocol: as §1

Each structure is given as a SMILES string.

We go through eleven compounds from ChEMBL document CHEMBL1122206, “Use of adenine nucleotide derivatives to assess the potential of exo-active-site-directed reagents as species- or isozyme-specific enzyme inactivators. 5. Interactions of adenosine 5'-triphosphate derivatives with rat pyruvate kinases, Escherichia coli thymidine kinase, and yeast and rat …” (1982).

Sequence of Thymidine kinase (Escherichia coli) (P23331 whole entry, looked up): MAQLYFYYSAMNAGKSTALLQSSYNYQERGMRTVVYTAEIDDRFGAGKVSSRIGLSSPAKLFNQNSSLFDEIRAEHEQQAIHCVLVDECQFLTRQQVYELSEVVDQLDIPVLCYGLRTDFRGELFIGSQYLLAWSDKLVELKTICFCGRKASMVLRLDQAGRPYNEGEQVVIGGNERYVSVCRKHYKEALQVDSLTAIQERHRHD

As for `Nc1ncnc2c1nc(NCCCCCCNC(=O)CI)n2[C@@H]1O[C@H](COP(=O)(O)OP(=O)(O)OP(=O)(O)O)[C@@H](O)[C@H]1O`, the inhibition in [1], in [2], in experiment [3] and in experiment [4] was 0% throughout.

Regarding `Nc1ncnc2c1nc(NCCNC(=O)CI)n2[C@@H]1O[C@H](COP(=O)(O)OP(=O)(O)OP(=O)(O)O)[C@@H](O)[C@H]1O`, the inhibition in [1], in experiment [3] and in [4] was 0% throughout.

`O=C(CI)NCCC(=O)NCCCCCCNc1ncnc2c1ncn2[C@@H]1O[C@H](COP(=O)(O)OP(=O)(O)OP(=O)(O)O)[C@@H](O)[C@H]1O`: the inhibition (commonly the share of the control response that was lost under treatment) in experiment [1] was determined as 0%; in [2], 0%; in experiment [3], 0%; in [6] it was 0%; in experiment [4], 0%; in [7] it was 1%. For the same compound, in experiment [5], the Velocity amounted to 53%.

For `CC(=O)NCCCCCCCCNc1ncnc2c1ncn2[C@@H]1O[C@H](COP(=O)(O)OP(=O)(O)OP(=O)(O)O)[C@@H](O)[C@H]1O`, the inhibition in experiment [1], in experiment [2] and in experiment [4] was 0% in each case. For the same compound, the Relative velocity in experiment [8] was 1.12; in experiment [9], 0.6; in experiment [10], 1.25.

With `O=C(CI)NCCCCCCC(=O)NCCCCCCNc1ncnc2c1ncn2[C@@H]1O[C@H](COP(=O)(O)OP(=O)(O)OP(=O)(O)O)[C@@H](O)[C@H]1O`, the inhibition in experiment [1] amounted to 0%; in [2], 0%; in [3], 0%; in experiment [6], 0%; in [7] it was 12%. This compound also yielded a Velocity in experiment [5] of 41%.

Regarding `O=C(CI)NCCCCCC(=O)NCCCCNc1ncnc2c1ncn2[C@@H]1O[C@H](COP(=O)(O)OP(=O)(O)OP(=O)(O)O)[C@@H](O)[C@H]1O`, the inhibition in [1], in experiment [2], in experiment [6] and in [4] was 0% in each case. The Velocity in [5] came out at 71%.

Regarding `CN(CCCCN(C)c1ncnc2c1ncn2[C@@H]1O[C@H](COP(=O)(O)OP(=O)(O)OP(=O)(O)O)[C@@H](O)[C@H]1O)C(=O)CCCCCCNC(=O)CI`, the inhibition amounted to 0% in [2], 0% in experiment [6] and 1% in experiment [7]. This compound also showed a Velocity in experiment [5] of 55%.

For the compound `CC(=O)NCCCCCC(=O)N(C)CCCCN(C)c1ncnc2c1ncn2[C@@H]1O[C@H](COP(=O)(O)OP(=O)(O)OP(=O)(O)O)[C@@H](O)[C@H]1O`, the inhibition in [11] was 0%. Besides, the Velocity in experiment [5] turned out to be 41%.

On to `Nc1ncnc2c1nc(NCCCCCCCCNC(=O)CI)n2[C@@H]1O[C@H](COP(=O)(O)OP(=O)(O)OP(=O)(O)O)[C@@H](O)[C@H]1O`, for which the Relative velocity turned out to be 1.16 in experiment [8], 0.54 in [12], 0.82 in experiment [9] and 1.81 in experiment [10]. For the same compound, the inhibition in experiment [11] and in [4] was 0% throughout.

For the compound `Nc1ncnc2c1nc(NCCCCNC(=O)CI)n2[C@@H]1O[C@H](COP(=O)(O)OP(=O)(O)OP(=O)(O)O)[C@@H](O)[C@H]1O`, the inhibition in [1], in experiment [3] and in experiment [4] was 0% each time.

In the case of `CN(CCCCCCN(C)c1ncnc2c1ncn2[C@@H]1O[C@H](COP(=O)(O)OP(=O)(O)OP(=O)(O)O)[C@@H](O)[C@H]1O)C(=O)CCCCCNC(=O)CI`, the Velocity in experiment [5] was 49%. The results for the inhibition in [6] and in experiment [7] were 0% and 5%, respectively.
